This passage reports EC50 and Activity results from ChEMBL document CHEMBL1157235, “Lupane and oleanane triterpenoids from the cones of Liquidamber styraciflua” (2006).

The test system of assay [1] is P388. As to the kind of experiment: Cytotoxicity against mouse P388 cells after 72 hrs by MTT assay. The note with it: P388, 72 h, read-out: ED50 (the source's name). Format: functional. A digest of the protocol: (§1)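 Cells were grown in RPMI-1640 with 10% FBS at 37 °C under humidified 5% CO2 and seeded at 1 × 10^4 cells/well with compounds for 72 h. MTT (5 mg/mL stock) was then added for 4 h at 37 °C. Formazan was solubilized with acidic SDS (0.02 N HCl in 20% SDS), and absorbance was read at 570 nm against a 620 nm reference.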
For orientation: Formazan colour is commonly taken as a measure of viable cells.

Assay [2] has as its system A549. Nature of the assay: Cytotoxicity against human A549 cells after 72 hrs by MTT assay. The assay is classed as functional. Particulars: A549, 72 h, read-out: ED50 (the source's name). A digest of the protocol: as §1
The subject of assay [3] is A549. Nature of the assay: Cytotoxicity against human A549 cells at 40 uM after 72 hrs by MTT assay. The assay is classed as functional, cell-based.
The subject of assay [4] is P388. As to the kind of experiment: Cytotoxicity against mouse P388 cells at 40 uM after 72 hrs by MTT assay. The assay is classed as functional, cell-based.

The source made the active and inactive calls. The rule behind the calls is not given here.

For the compound `CC1(C)CC[C@]2(C(=O)O)CC[C@]3(C)C(=CC[C@@H]4[C@@]5(C)CCC(=O)C(C)(C)[C@@H]5[C@H](O)C[C@]43C)[C@@H]2C1`, the EC50 stood at 18.5 µM in assay [1] and 33.5 µM in assay [2].

Take `C=C(CO)[C@@H]1CC[C@]2(C(=O)O)CC[C@]3(C)[C@H](CC[C@@H]4[C@@]5(C)CCC(=O)C(C)(C)[C@@H]5[C@H](O)C[C@]43C)[C@@H]12`: the outcome in assay [3] and in assay [4] was inactive.

As to `CC1(C)CC[C@]2(C(=O)O)CC[C@]3(C)C(=CC[C@@H]4[C@]56CC[C@@](O)(OC5)C(C)(C)[C@@H]6CC[C@]43C)[C@@H]2C1` [LANTANOLIC ACID], the EC50 in assay [1] worked out at 24 µM; in assay [2], 26.5 µM.

As for `CC(=O)[C@@H]1CC[C@]2(C(=O)O)CC[C@]3(C)[C@H](CC[C@@H]4[C@@]5(C)CCC(=O)C(C)(C)[C@@H]5[C@H](O)C[C@]43C)[C@@H]12`, the result in assay [3] and in assay [4] was inactive.

With `CC(=O)OC[C@]12CC[C@@H](O)C(C)(C)C1CC[C@]1(C)[C@@H]2CC=C2[C@@H]3CC(C)(C)CC[C@]3(C(=O)O)CC[C@]21C` (stereo not given in full), the figures for the EC50 in assay [1] and in assay [2] were 28.2 µM and 13.3 µM, respectively.

Consider `C=C(C)[C@@H]1CC[C@]2(C(=O)O)CC[C@]3(C)[C@@H](CC[C@@H]4[C@@]5(C)CCC(=O)C(C)(C)[C@@H]5[C@H](O)C[C@]43C)[C@@H]12`, for which the EC50 in assay [1] was 32.7 µM; in assay [2], not below 40 µM.

On to `C=C(C)[C@@H]1CC[C@]2(C(=O)O)CC[C@]3(C)[C@H](CC[C@@H]4[C@]56CC[C@@](O)(OC5)C(C)(C)[C@@H]6CC[C@]43C)[C@@H]12`, for which the EC50 was determined as 22.3 µM in assay [1] and 29.9 µM in assay [2].

In the case of `COc1cc([C@@H]2c3cc4c(cc3[C@@H](O[C@@H]3O[C@@H]5CO[C@@H](C)O[C@H]5[C@H](O)[C@H]3O)[C@H]3COC(=O)[C@H]23)OCO4)cc(OC)c1O` [ETOPOSIDE], the EC50 in assay [2] stood at 3.76 µM.
